From ChEMBL document CHEMBL1124533, “Inhibition of human leukocyte elastase by derivatives of N-hydroxysuccinimide. A structure-activity-relationship study” (J Med Chem, 1989)
Calls of active or inactive are those of the source. The calls are words filed in the database; no cut-off is given here.

Target: T1, Neutrophil elastase (Homo sapiens) (UniProt P08246)
T1 sequence (whole entry): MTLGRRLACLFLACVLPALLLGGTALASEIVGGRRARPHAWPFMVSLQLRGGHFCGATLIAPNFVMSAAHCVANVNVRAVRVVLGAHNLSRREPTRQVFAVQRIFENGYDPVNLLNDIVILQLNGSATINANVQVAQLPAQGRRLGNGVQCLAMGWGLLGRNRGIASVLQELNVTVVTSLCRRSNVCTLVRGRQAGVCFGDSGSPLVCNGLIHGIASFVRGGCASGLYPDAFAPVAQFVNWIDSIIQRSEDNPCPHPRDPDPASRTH
Test: Catalytic rate constant (Kobs/[I]) against human leukocyte elastase was determined
How it was run: (§1)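 Human leukocyte elastase (10 μL of 2.23 × 10⁻⁵ M stock in 0.05 M sodium acetate, pH 5.5) preincubated with inhibitor (20 μL of 2.23 × 10⁻² M DMSO stock) in HEPES pH 7.2, 1 mL total, thermostated. Aliquots withdrawn over time into MeOSuc-Ala-Ala-Pro-Val-pNA; A410 read for 2 min after 30 s. kobs from ln(vt/v0) vs t, divided by [I]; mean of two determinations.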

| Compound | K obs / 1 |
| --- | --- |
| O=C1CC(Cc2ccccc2)C(=O)N1OS(=O)(=O)c1cccc2ccccc12 (stereo unspecified) | 620 M⁻¹ s⁻¹ |
| CS(=O)(=O)ON1C(=O)CC(Cc2ccccc2C(F)(F)F)C1=O (stereo unspecified) | 189 M⁻¹ s⁻¹ |
| CC(C)C1CC(=O)N(OS(=O)(=O)/C=C/c2ccccc2)C1=O (stereo unspecified) | > 100000 M⁻¹ s⁻¹ |
| Cc1ccc(S(=O)(=O)ON2C(=O)CC(Cc3ccccc3)C2=O)cc1 (stereo unspecified) | 1610 M⁻¹ s⁻¹ |
| CC(C)C1CC(=O)N(OS(C)(=O)=O)C1=O (stereo unspecified) | 3820 M⁻¹ s⁻¹ |
| CC(C)CC1CC(=O)N(OS(C)(=O)=O)C1=O (stereo unspecified) | 49300 M⁻¹ s⁻¹ |
| CC(C)CC1CC(=O)N(OS(=O)(=O)/C=C/c2ccccc2)C1=O (stereo unspecified) | > 100000 M⁻¹ s⁻¹ |
| O=C1CC(Cc2ccccc2)C(=O)N1OS(=O)(=O)c1cccc(C(F)(F)F)c1 (stereo unspecified) | 316 M⁻¹ s⁻¹ |
| CN(C)S(=O)(=O)ON1C(=O)CC(Cc2ccccc2)C1=O (stereo unspecified) | 323 M⁻¹ s⁻¹ |
| CC(C)CCC1CC(=O)N(OS(C)(=O)=O)C1=O (stereo unspecified) | 361 M⁻¹ s⁻¹ |
| CCCCCCCCS(=O)(=O)ON1C(=O)CC(Cc2ccccc2)C1=O (stereo unspecified) | 1270 M⁻¹ s⁻¹ |
| CC(C)S(=O)(=O)ON1C(=O)CC(Cc2ccccc2)C1=O (stereo unspecified) | 1100 M⁻¹ s⁻¹ |
| CS(=O)(=O)ON1C(=O)CC(Cc2cccc(F)c2)C1=O (stereo unspecified) | 373 M⁻¹ s⁻¹ |
| CS(=O)(=O)ON1C(=O)CC(Cc2cccc(C(F)(F)F)c2)C1=O (stereo unspecified) | 217 M⁻¹ s⁻¹ |
| O=C1CC(Cc2ccccc2)C(=O)N1OS(=O)(=O)c1ccccc1 (stereo unspecified) | 1170 M⁻¹ s⁻¹ |
| CS(=O)(=O)ON1C(=O)CC(Cc2ccccc2)C1=O (stereo unspecified) | 1050 M⁻¹ s⁻¹ |
| O=C1CC(Cc2ccccc2)C(=O)N1OS(=O)(=O)c1ccc(Br)cc1 (stereo unspecified) | 1650 M⁻¹ s⁻¹ |
| O=C1CC(Cc2ccccc2)C(=O)N1OS(=O)(=O)c1ccc(F)cc1 (stereo unspecified) | 1110 M⁻¹ s⁻¹ |
| O=C1CC(Cc2ccccc2)C(=O)N1OS(=O)(=O)c1ccc2ccccc2c1 (stereo unspecified) | 1580 M⁻¹ s⁻¹ |
| CS(=O)(=O)ON1C(=O)CC(Cc2ccc(C(F)(F)F)cc2)C1=O (stereo unspecified) | 84 M⁻¹ s⁻¹ |
| O=C1CC(Cc2ccccc2)C(=O)N1OS(=O)(=O)/C=C/c1ccccc1 (stereo unspecified) | 9430 M⁻¹ s⁻¹ |
| CC(C)CCC1CC(=O)N(OS(=O)(=O)/C=C/c2ccccc2)C1=O (stereo unspecified) | 2250 M⁻¹ s⁻¹ |
| O=C1CC(Cc2ccccc2C(F)(F)F)C(=O)N1OS(=O)(=O)/C=C/c1ccccc1 (stereo unspecified) | 1860 M⁻¹ s⁻¹ |
| CCCCS(=O)(=O)ON1C(=O)CC(Cc2ccccc2)C1=O (stereo unspecified) | 1680 M⁻¹ s⁻¹ |
| O=C1CC(Cc2ccccc2)C(=O)N1OS(=O)(=O)Cc1ccccc1 (stereo unspecified) | 770 M⁻¹ s⁻¹ |

Target: T1, Neutrophil elastase (Homo sapiens)
Test: Catalytic rate constant (Kobs/[I]) against human leukocyte elastase was determined; Inactive
How it was run: as §1

| Compound | K obs / 1 |
| --- | --- |
| O=C1CCC(=O)N1OS(=O)(=O)/C=C/c1ccccc1 | inactive |
